Values after ≈ are worked out from the molar mass of the structure shown.
Legend:
Type in all cases: functional
Staphylococcus aureus [1] = assay: Antibacterial activity against gram-positive Staphylococcus aureus SA101 by CLSI method
Summary of the method: (§1)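 Broth microdilution MIC per CLSI in cation-adjusted Mueller Hinton broth, prepared fresh and held at 4 °C. Defibrinated horse blood added where appropriate. Compounds serially diluted in sterile deionized water. Strains from ATCC unless otherwise noted. Runs accepted when comparator antibiotics fell within QC ranges for ATCC quality control strains.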

Pseudomonas aeruginosa [2] = assay: Antibacterial activity against Pseudomonas aeruginosa PA694 in CD-1 mouse model of thigh infection assessed as reduction in log10CFU per gram of thigh administered intranasally as bid for 2 to 12 hrs of post-infection measured after 24 hrs
Pseudomonas aeruginosa [3] = assay: Antibacterial activity against Pseudomonas aeruginosa PA1145 in BALB/c mouse model of lung infection assessed as reduction in log10CFU per gram of lung compound administered intranasally as bid for 2 to 12 hrs of post-infection measured after 24 hrs
Summary of the method: (§2)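 Female BALB/c mice, 18 to 20 g, infected intranasally under light anesthesia with ~ 2 x 10^7 CFU/mouse of P. aeruginosa PA1145 (cystic fibrosis isolate) in 0.05 mL. Treatment at 2 and 12 h post-infection, IV, or intranasally for tobramycin; n = 6 per group. Lungs harvested 24 h after treatment began, homogenized, plated on MacConkey medium, incubated overnight at 37 °C in 5% CO2. CFU per gram lung compared with T = 24 h untreated control.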

Pseudomonas aeruginosa [4] = assay: Antibacterial activity against gram-negative Pseudomonas aeruginosa PA555 by CLSI method; summary of the method: as §1
Staphylococcus aureus [5] = assay: Antibacterial activity against gram-positive Staphylococcus aureus SA158 harboring tet(K) by CLSI method
Summary of the method: (§3)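 CLSI broth microdilution MIC in fresh cation-adjusted Mueller Hinton broth, supplemented with defibrinated horse blood where appropriate. Compounds serially diluted in sterile deionized water. Runs accepted when comparator antibiotics against ATCC quality-control strains fell within recommended ranges.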

Pseudomonas aeruginosa [6] = assay: Antibacterial activity against Pseudomonas aeruginosa PA1145 in BALB/c mouse model of lung infection assessed as reduction in log10CFU per gram of lung at 15 mg/kg, iv bid administered 2 to 12 hrs of post-infection measured after 24 hrs relative to untreated control; summary of the method: as §2
Escherichia coli [7] = assay: Antibacterial activity against gram-negative Escherichia coli EC155 harboring tet(A) by CLSI method; summary of the method: as §3
Acinetobacter baumannii = assay: Antibacterial activity against gram-negative Acinetobacter baumannii AB250 by CLSI method; summary of the method: as §1
Proteus mirabilis [8] = assay: Antibacterial activity against gram-negative Proteus mirabilis PM385 by CLSI method; summary of the method: as §1
Pseudomonas aeruginosa [9] = assay: Antibacterial activity against Pseudomonas aeruginosa PA694 in CD-1 mouse model of thigh infection assessed as reduction in log10CFU per gram of thigh at 15 mg/kg, iv bid administered 2 to 12 hrs of post-infection measured after 24 hrs relative to untreated control
Summary of the method: (§4)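 Groups of 5 female specific-pathogen-free CD-1 mice, 22 ± 2 g. Right thigh inoculated intramuscularly with 3-5 x 10^6 CFU/mouse of P. aeruginosa PA694 (UTI isolate). Dosed IV at 5, 15 or 40 mg/kg at 2 and 12 h post-infection. Thigh muscle harvested at 24 h post-infection, homogenized in PBS (pH 7.4), plated on Brain Heart Infusion agar + 0.5% charcoal. Log10 CFU per gram thigh compared with 24 h untreated control.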

Streptococcus pneumoniae [10] = assay: Antibacterial activity against gram-positive Streptococcus pneumoniae SP160 harboring tet(M) by CLSI method; summary of the method: as §3
Escherichia coli [11] = assay: Antibacterial activity against gram-negative Escherichia coli EC107 by CLSI method; summary of the method: as §1
Pseudomonas aeruginosa [12] = assay: Antibacterial activity against Pseudomonas aeruginosa PA694 in CD-1 mouse model of thigh infection administered as iv bid for 2 to 12 hrs of post-infection measured after 24 hrs
Summary of the method: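 Female specific-pathogen-free CD-1 mice (22 ± 2 g), groups of 5, inoculated intramuscularly into right thigh with 3-5 x 10^6 CFU/mouse P. aeruginosa PA694 (UTI isolate). IV dosing at 5, 15 and 40 mg/kg at 2 and 12 h post-infection. Thigh muscle harvested at 24 h, homogenized in PBS pH 7.4, plated on Brain Heart Infusion agar + 0.5% charcoal; CFU/g thigh vs untreated controls; Mann-Whitney.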

[13] = test system: Stenotrophomonas maltophilia; assay: Antibacterial activity against gram-negative Stenotrophomonas maltophilia SM256 by CLSI method; summary of the method: as §1
Pseudomonas aeruginosa [14] = assay: Antibacterial activity against Pseudomonas aeruginosa PA1145 in BALB/c mouse model of lung infection assessed as reduction in log10CFU per gram of lung at 40 mg/kg, iv bid administered 2 to 12 hrs of post-infection measured after 24 hrs relative to untreated control; summary of the method: as §2
Enterococcus faecium = assay: Antibacterial activity against gram-positive Enterococcus faecium EFm404 harboring tet(M) by CLSI method; summary of the method: as §3
Pseudomonas aeruginosa [15] = assay: Antibacterial activity against Pseudomonas aeruginosa PA694 in CD-1 mouse model of thigh infection assessed as reduction in log10CFU per gram of thigh at 40 mg/kg, iv bid administered 2 to 12 hrs of post-infection measured after 24 hrs relative to untreated control; summary of the method: as §4
Pseudomonas aeruginosa [16] = assay: Antibacterial activity against Pseudomonas aeruginosa PA694 in CD-1 mouse model of thigh infection assessed as reduction in log10CFU per gram of thigh at 5 mg/kg, iv bid administered 2 to 12 hrs of post-infection measured after 24 hrs relative to untreated control; summary of the method: as §4
Pseudomonas aeruginosa [17] = assay: Antibacterial activity against Pseudomonas aeruginosa PA1145 in BALB/c mouse model of lung infection assessed as reduction in log10CFU per gram of lung at 5 mg/kg, iv bid administered 2 to 12 hrs of post-infection measured after 24 hrs relative to untreated control; summary of the method: as §2
Enterococcus faecalis [18] = assay: Antibacterial activity against gram-positive Enterococcus faecalis EFs327 harboring tet(M) by CLSI method; summary of the method: as §3
Enterobacter cloacae = assay: Antibacterial activity against gram-negative Enterobacter cloacae EC1603 harboring tet(A) by CLSI method; summary of the method: as §3
Staphylococcus aureus [19] = assay: Antibacterial activity against gram-positive Staphylococcus aureus SA161 harboring tet(M) by CLSI method; summary of the method: as §3
Klebsiella pneumoniae [20] = assay: Antibacterial activity against gram-negative Klebsiella pneumoniae KP457 harboring blacTX-M-15 extended spectrum beta-lactamase gene by CLSI method; summary of the method: as §3
Pseudomonas aeruginosa [21] = assay: Antibacterial activity against Pseudomonas aeruginosa PA1145 in BALB/c mouse model of lung infection administered as iv bid for 2 to 12 hrs of post-infection measured after 24 hrs
Summary of the method: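 Female BALB/c mice (18–20 g) infected intranasally with ~2 x 10^7 CFU/mouse P. aeruginosa PA1145 (cystic fibrosis isolate) under light anesthesia. Dosing at 2 and 12 h post-infection, IV (compound, tigecycline, amikacin) or intranasal (tobramycin); n = 6 per group. Lungs harvested 24 h after treatment start, homogenized, plated on MacConkey agar, 37 °C overnight; CFU/g lung; Mann-Whitney vs T = 0 h or 24 h controls.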

Burkholderia cenocepacia = assay: Antibacterial activity against gram-negative Burkholderia cenocepacia BC240 by CLSI method
Summary of the method: (§5)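 Defibrinated horse blood added where appropriate. Compounds serially diluted in sterile deionized water. Strains from ATCC unless otherwise noted. Runs accepted when comparator antibiotics fell within QC ranges for ATCC quality control strains.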

Proteus mirabilis [22] = assay: Antibacterial activity against gram-negative Proteus mirabilis PM122 by CLSI method; summary of the method: as §5
Streptococcus pneumoniae [23] = assay: Antibacterial activity against gram-positive Streptococcus pneumoniae SP193 by CLSI method; summary of the method: as §1
Enterococcus faecalis [24] = assay: Antibacterial activity against gram-positive Enterococcus faecalis EF159 harboring tet(M) by CLSI method; summary of the method: as §3
Klebsiella pneumoniae [25] = assay: Antibacterial activity against gram-negative Klebsiella pneumoniae KP194 by CLSI method; summary of the method: as §1
Klebsiella pneumoniae [26] = assay: Antibacterial activity against gram-negative Klebsiella pneumoniae KP153 harboring tet(A) by CLSI method; summary of the method: as §3
Pseudomonas aeruginosa [27] = assay: Antibacterial activity against gram-negative Pseudomonas aeruginosa PA169 by CLSI method; summary of the method: as §5

| SMILES | MIC (Staphylococcus aureus [1]) | MIC (Staphylococcus aureus [5]) | MIC (Escherichia coli [7]) | MIC (Acinetobacter baumannii) | MIC (Streptococcus pneumoniae [10]) | MIC (Escherichia coli [11]) | MIC [13] | MIC (Staphylococcus aureus [19]) | MIC (Burkholderia cenocepacia) | MIC (Proteus mirabilis [22]) | MIC (Streptococcus pneumoniae [23]) | MIC (Enterococcus faecalis [24]) | MIC (Klebsiella pneumoniae [25]) | MIC (Klebsiella pneumoniae [26]) | MIC (Pseudomonas aeruginosa [27]) | also measured |
| --- | --- | --- | --- | --- | --- | --- | --- | --- | --- | --- | --- | --- | --- | --- | --- | --- |
| CN(C)[C@@H]1C(O)=C(C(N)=O)C(=O)[C@@]2(O)C(O)=C3C(=O)c4c(O)cc([C@@H]5CCCN5)c(C(F)(F)F)c4C[C@H]3C[C@@H]12 | 0.0625 µg/mL (≈ 0.113 µM) | ≤ 0.0156 µg/mL | 2 µg/mL (≈ 3.63 µM) | 2 µg/mL (≈ 3.63 µM) | ≤ 0.0156 µg/mL | ≤ 0.0156 µg/mL | 1 µg/mL (≈ 1.81 µM) | 4 µg/mL (≈ 7.25 µM) | 8 µg/mL (≈ 14.5 µM) |  |  |  |  |  |  | Activity (Pseudomonas aeruginosa [2]): Dose-dependent effect; Activity (Pseudomonas aeruginosa [3]): Dose-dependent effect; MIC (Pseudomonas aeruginosa [4]): 4 µg/mL (≈ 7.25 µM); Activity (Pseudomonas aeruginosa [6]): 2.3 deltalog10CFU; MIC (Proteus mirabilis [8]): 0.5 µg/mL (≈ 0.907 µM); Activity (Pseudomonas aeruginosa [9]): 0.9 deltalog10CFU; MIC (Pseudomonas aeruginosa [12]): 4 µg/mL (≈ 7.25 µM); Activity (Pseudomonas aeruginosa [14]): 3.7 deltalog10CFU; MIC (Enterococcus faecium): 0.25 µg/mL (≈ 0.453 µM); Activity (Pseudomonas aeruginosa [15]): 1.9 deltalog10CFU; Activity (Pseudomonas aeruginosa [16]): 0.4 deltalog10CFU; Activity (Pseudomonas aeruginosa [17]): 1.7 deltalog10CFU; MIC (Enterococcus faecalis [18]): 1 µg/mL (≈ 1.81 µM); MIC (Enterobacter cloacae): 8 µg/mL (≈ 14.5 µM); MIC (Klebsiella pneumoniae [20]): 0.125 µg/mL (≈ 0.227 µM); MIC (Pseudomonas aeruginosa [21]): 2 µg/mL (≈ 3.63 µM) |
| CN1CCCC1c1cc(O)c2c(c1Cl)C[C@H]1C[C@H]3[C@H](N(C)C)C(O)=C(C(N)=O)C(=O)[C@@]3(O)C(O)=C1C2=O (some centres undefined) | 0.125 µg/mL (≈ 0.235 µM) | ≤ 0.0156 µg/mL | 1 µg/mL (≈ 1.88 µM) | 0.5 µg/mL (≈ 0.94 µM) | 0.5 µg/mL (≈ 0.94 µM) | ≤ 0.0156 µg/mL | 0.125 µg/mL (≈ 0.235 µM) | 1 µg/mL (≈ 1.88 µM) | 8 µg/mL (≈ 15 µM) | 0.5 µg/mL (≈ 0.94 µM) | ≤ 0.0156 µg/mL | 1 µg/mL (≈ 1.88 µM) | 8 µg/mL (≈ 15 µM) | 0.5 µg/mL (≈ 0.94 µM) | 16 µg/mL (≈ 30.1 µM) |  |
| CN(C)[C@@H]1C(O)=C(C(N)=O)C(=O)[C@@]2(O)C(O)=C3C(=O)c4c(O)cc(-c5cccnc5)c(Cl)c4C[C@H]3C[C@@H]12 | 0.125 µg/mL (≈ 0.238 µM) | 0.125 µg/mL (≈ 0.238 µM) | > 32 µg/mL | > 32 µg/mL | 8 µg/mL (≈ 15.2 µM) | 2 µg/mL (≈ 3.8 µM) | 2 µg/mL (≈ 3.8 µM) | 1 µg/mL (≈ 1.9 µM) | 8 µg/mL (≈ 15.2 µM) | 16 µg/mL (≈ 30.4 µM) | 0.25 µg/mL (≈ 0.475 µM) | 1 µg/mL (≈ 1.9 µM) |  | > 32 µg/mL | > 32 µg/mL |  |
| CN1CCCCC1c1cc(O)c2c(c1Cl)C[C@H]1C[C@H]3[C@H](N(C)C)C(O)=C(C(N)=O)C(=O)[C@@]3(O)C(O)=C1C2=O (some centres undefined) | 0.25 µg/mL (≈ 0.458 µM) | 0.0313 µg/mL (≈ 0.0573 µM) | 1 µg/mL (≈ 1.83 µM) | 2 µg/mL (≈ 3.66 µM) | 0.25 µg/mL (≈ 0.458 µM) | 0.125 µg/mL (≈ 0.229 µM) | 1 µg/mL (≈ 1.83 µM) | 4 µg/mL (≈ 7.33 µM) | 8 µg/mL (≈ 14.7 µM) | 1 µg/mL (≈ 1.83 µM) | ≤ 0.0156 µg/mL | 2 µg/mL (≈ 3.66 µM) | 16 µg/mL (≈ 29.3 µM) | 1 µg/mL (≈ 1.83 µM) | 32 µg/mL (≈ 58.6 µM) |  |
| CN1CCCCCC1c1cc(O)c2c(c1Cl)C[C@H]1C[C@H]3[C@H](N(C)C)C(O)=C(C(N)=O)C(=O)[C@@]3(O)C(O)=C1C2=O (some centres undefined) | 0.25 µg/mL (≈ 0.446 µM) | 0.0313 µg/mL (≈ 0.0559 µM) | 2 µg/mL (≈ 3.57 µM) | 2 µg/mL (≈ 3.57 µM) | 0.5 µg/mL (≈ 0.893 µM) | 0.0625 µg/mL (≈ 0.112 µM) | 0.5 µg/mL (≈ 0.893 µM) | 2 µg/mL (≈ 3.57 µM) | 8 µg/mL (≈ 14.3 µM) | 4 µg/mL (≈ 7.14 µM) | ≤ 0.0156 µg/mL | 2 µg/mL (≈ 3.57 µM) | 16 µg/mL (≈ 28.6 µM) | 1 µg/mL (≈ 1.79 µM) | 32 µg/mL (≈ 57.1 µM) |  |
